Measurements as given in ChEMBL document CHEMBL1135021, “Biotinylated lithocholic acids for affinity chromatography of mammalian DNA polymerases alpha and beta” (Bioorg Med Chem Lett, 2002).
One block for each compound: values may come before it.

Legend:
DNA polymerase beta [1] = biological target: T1, DNA polymerase beta (Rattus norvegicus, UniProt P06766); assay: Inhibition constant at a concentration of 10 uM on rat DNA polymerase beta as a function of nucleotide substrate concentration
Summary of the method: (§1)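 Kinetic runs used calf thymus pol α or rat pol β (0.05 units each) preincubated with compound at 0 °C for 10 min in Tris–HCl pH 7.5/DTT/glycerol/EDTA buffer. Either poly(dA)/oligo(dT)12–18 (2/1) template-primer or dTTP substrate was varied. Km and Vmax came from double reciprocal plots, Ki from Dixon plots.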

DNA polymerase beta [2] = biological target: T1, DNA polymerase beta; assay: Inhibitory effect on the activity of mammalian DNA polymerase beta was determined by inhibitory dose curves
Summary of the method: (§2)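 Calf thymus pol α (immunoaffinity-purified) and rat pol β, 0.05 units each final, with poly(dA)/oligo(dT)12–18 (2/1) and dTTP. Compounds in DMSO, sonicated 30 s, then preincubated with enzyme at 0 °C for 10 min in 50 mM Tris–HCl pH 7.5, 1 mM DTT, 50% glycerol, 0.1 mM EDTA. Mixtures added to standard reactions; activity without compound taken as 100%. IC50 from dose–response curves.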

DNA polymerase beta [3] = biological target: T1, DNA polymerase beta; assay: Inhibition constant at a concentration of 10 uM on rat DNA polymerase beta as a function of template primer dose; summary of the method: as §1
Nucleic Acid [4] = assay: Inhibition constant at a concentration of 5 uM on calf DNA polymerase alpha as a function of template primer dose; assay type: nucleic-acid assay, Bos taurus; summary of the method: as §1
Nucleic Acid [5] = assay: Inhibition constant at a concentration of 5 uM on calf DNA polymerase alpha as a function of nucleotide substrate concentration; assay type: nucleic-acid assay, Bos taurus; summary of the method: as §1
Nucleic Acid [6] = assay: Inhibitory effect on the activity of mammalian DNA polymerase alpha was determined by inhibitory dose curves; assay type: nucleic-acid assay, Bos taurus; summary of the method: as §2
Nucleic Acid [7] = assay: Inhibitory effect on the activity of calf thymus DNA polymerase alpha was determined by inhibitory dose curves; assay type: nucleic-acid assay, Bos taurus
Summary of the method: (§3)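 Calf thymus DNA pol α (immunoaffinity-purified), 0.05 units, with poly(dA)/oligo(dT)12-18 template-primer and dTTP substrate. Compounds in DMSO at various concentrations, sonicated 30 s, then preincubated with enzyme in 50 mM Tris–HCl pH 7.5, 1 mM DTT, 50% glycerol, 0.1 mM EDTA at 0 °C for 10 min before addition to the reaction mix. Activity without compound was set as 100%, and IC50 was read from dose–response curves.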

DNA polymerase beta [8] = biological target: T1, DNA polymerase beta; assay: Inhibition constant at a concentration of 5 uM on rat DNA polymerase beta as a function of template primer dose
Summary of the method: (§4)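 Rat DNA pol β (0.05 units final) with poly(dA)/oligo(dT)12-18 (2/1) as template-primer and dTTP as nucleotide substrate. Inhibitor was dissolved in DMSO, sonicated 30 s, then preincubated with enzyme at 0 °C for 10 min in 50 mM Tris-HCl pH 7.5, 1 mM DTT, 50% glycerol and 0.1 mM EDTA. The mix was added to standard reactions with template-primer or dTTP varied. Ki came from double-reciprocal and Dixon plots.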

Nucleic Acid [9] = assay: Inhibition constant at a concentration of 25 uM on calf DNA polymerase alpha as a function of template primer dose; assay type: nucleic-acid assay, Bos taurus
Summary of the method: (§5)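 Calf thymus DNA pol α (immunoaffinity-purified), 0.05 units. Compound in DMSO, sonicated 30 s, preincubated with enzyme in 50 mM Tris–HCl pH 7.5, 1 mM DTT, 50% glycerol, 0.1 mM EDTA at 0 °C for 10 min. Activity measured varying poly(dA)/oligo(dT)12-18 (2/1) template-primer or dTTP nucleotide substrate. Km and Vmax were taken from double reciprocal plots and Ki from Dixon plots.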

Nucleic Acid [10] = assay: Inhibition constant at a concentration of 25 uM on calf DNA polymerase alpha as a function of nucleotide substrate concentration; assay type: nucleic-acid assay, Bos taurus; summary of the method: as §5
DNA polymerase beta [11] = biological target: T1, DNA polymerase beta; assay: Inhibition constant at a concentration of 5 uM on rat DNA polymerase beta as a function of nucleotide substrate concentration; summary of the method: as §4
DNA polymerase beta [12] = biological target: T1, DNA polymerase beta; assay: Inhibitory effect on the activity of rat DNA polymerase beta was determined by inhibitory dose curves
Summary of the method: as §3, with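 “Rat” for “Calf thymus”, “β,” for “α (immunoaffinity-purified),”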

Structure (SMILES): C[C@H](CCC(=O)O)[C@H]1CC[C@H]2[C@@H]3CCC4C[C@@H](OC(=O)CCNC(=O)CCCCCNC(=O)CCCCCNC(=O)CCCCC5SCC6NC(=O)NC65)CC[C@]4(C)[C@H]3CC[C@]12C (stereo partly specified)
Ki (DNA polymerase beta [1]): 20.1 µM | IC50 (DNA polymerase beta [2]): 32 µM | Ki (DNA polymerase beta [3]): 12.8 µM | Ki (Nucleic Acid [4]): 7.7 µM | Ki (Nucleic Acid [5]): 5.5 µM | IC50 (Nucleic Acid [6]): 10 µM

Structure (SMILES): C[C@H](CCC(=O)O)[C@H]1CC[C@H]2[C@@H]3CCC4C[C@@H](O)CC[C@]4(C)[C@H]3CC[C@]12C (stereo partly specified)
IC50 (Nucleic Acid [7]): 40 µM | Ki (DNA polymerase beta [8]): 4.7 µM | Ki (Nucleic Acid [9]): 15.3 µM | Ki (Nucleic Acid [10]): 22.5 µM | Ki (DNA polymerase beta [11]): 6.6 µM | IC50 (DNA polymerase beta [12]): 11 µM

IC50 (Nucleic Acid [7]): 29 µM | IC50 (DNA polymerase beta [12]): 31 µM
Structure (SMILES): C[C@H](CCC(=O)O)[C@H]1CC[C@H]2[C@@H]3CCC4C[C@@H](OC(=O)CCNC(=O)CCCCC5SCC6NC(=O)NC65)CC[C@]4(C)[C@H]3CC[C@]12C (stereo partly specified)

IC50 (Nucleic Acid [7]): 42 µM | IC50 (DNA polymerase beta [12]): 46 µM
Structure (SMILES): C[C@H](CCC(=O)O)[C@H]1CC[C@H]2[C@@H]3CCC4C[C@@H](OC(=O)CCNC(=O)CCCCCNC(=O)CCCCC5SCC6NC(=O)NC65)CC[C@]4(C)[C@H]3CC[C@]12C (stereo partly specified)
